According to paper PMC9564113 (Peptide Science (Hoboken, N.j.), 2022):
≈ marks a conversion by molar mass, not a printed value. Read-outs that look alike come from different tables or passages of the source. Ends that are not written are not given here.

Key:
[1] = test system: S. aureus USA300 membranes; assay: Membrane permeabilization; assay type: cell-based, Staphylococcus aureus; settings: in PBS, 4 × MIC (YZ103 16 μM, YZ105 4 μM, nafcillin 2 μM, linezolid 16 μM, LL‐37 16 μM), 20 μM propidium iodide, 37 °C
[2] = test system: S. aureus USA300 membrane potential; assay: Membrane depolarization; assay type: cell-based, Staphylococcus aureus; settings: DiBAC4(3) 500 nM; YZ105 8 μM, nafcillin 4 μM, linezolid 32 μM; Triton X‐100 positive control
Procedure, shortened: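 USA300 was grown in TSB to exponential phase, washed twice with PBS, and resuspended in PBS with 25 mM glucose (15 min, 37 °C). DiBAC4(3) was added to 500 nM. Baseline fluorescence (ex 485/em 520 nm) was read for 20 min. Test compound was then added and reading continued for 40 min, with Triton X-100 as positive control.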

[3] = test system: S. aureus USA300 LAC biofilms; assay: Effect on 24 h preformed biofilms; assay type: cell-based, Staphylococcus aureus
Procedure, shortened: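 Biofilms were formed for 24 h at 37 °C from exponential-phase USA300 LAC. After PBS washes they were exposed to test compound in fresh TSB for 24 h at 37 °C. Following further washes, viable cells were measured by XTT (2 h, 37 °C, A450, blank of medium plus XTT). Results are given as % growth relative to untreated (100%), with water-treated and uninoculated controls; mean ± SD, p < 0.05.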

[4] = test system: Staphylococcus aureus USA300 LAC; assay: Broth microdilution MIC, S. aureus USA300 LAC; assay type: cell-based; settings: for MIC: Staphylococcus aureus
Procedure, shortened: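 Broth microdilution was run in tryptic soy broth. Log-phase USA300 LAC (OD600 ≈ 0.5) was diluted to 0.001 OD over serially diluted test compound, incubated 18–20 h at 37 °C and read at 630 nm. For medium effects the broth was adjusted to pH 5.5, 6.8, 7.4 or 8.0, brought to 100 mM NaCl, or supplemented with 1, 5 or 10% human serum.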

[5] = test system: S. aureus USA300; assay: Killing kinetics of exponential bacteria; assay type: cell-based, Staphylococcus aureus; settings: 4 × MIC (YZ105 4 uM, nafcillin 2 μM, linezolid 16 μM), 2 h, exponential phase bacteria, colony counting
[6] = test system: Gram‐positive and Gram‐negative bacteria; settings: G+ = Gram‐positive bacteria; cited from earlier work
[7] = test system: Gram‐positive pathogens (S. aureus, Enterococcus faecalis, Streptococcus spp., Bacillus anthracis, Clostridioides difficile, Propionibacterium acnes, Mycobacter); settings: cited from earlier work
[8] = test system: Pseudomonas aeruginosa E411‐17; assay: Broth microdilution MIC, P. aeruginosa E411-17; assay type: cell-based; settings: TSB, 37 °C, 18–20 h
Procedure, shortened: (§1)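 Log-phase cultures (OD600 ≈ 0.5) grown in tryptic soy broth were diluted to 0.001 OD and added to serially diluted test compound. Peptide stocks were freshly made in autoclaved water and quantitated by UV. Plates were incubated at 37 °C for 18–20 h and read at 630 nm for growth.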

[9] = test system: Staphylococcus epidermidis 1457; assay: Broth microdilution MIC, S. epidermidis 1457; assay type: cell-based; settings: TSB, 37 °C, 18–20 h
Procedure, shortened: as §1

[10] = test system: Escherichia coli E423‐17; assay: Broth microdilution MIC, E. coli E423-17; assay type: cell-based; settings: TSB, 37 °C, 18–20 h
Procedure, shortened: as §1

[11] = test system: Acinetobacter baumannii B28‐16; assay: Broth microdilution MIC, A. baumannii B28-16; assay type: cell-based; settings: TSB, 37 °C, 18–20 h
Procedure, shortened: as §1

[12] = test system: Klebsiella pneumoniae E406‐17; assay: Broth microdilution MIC, K. pneumoniae E406-17; assay type: cell-based; settings: TSB, 37 °C, 18–20 h
Procedure, shortened: as §1

[13] = test system: Nafcillin‐resistant S. aureus USA300; assay: Antibacterial assay, nafcillin-resistant S. aureus USA300; assay type: cell-based, Staphylococcus aureus; settings: Staphylococcus aureus, USA300, read-out: MIC, Nafcillin‐resistant USA300
Procedure, shortened: as §1

[14] = USA300, pH 5.5, read-out: MIC against S. aureus USA300, pH 5.5
[15] = USA300, pH 6.8, read-out: MIC against S. aureus USA300, pH 6.8
[16] = USA300, pH 7.4, read-out: MIC against S. aureus USA300, pH 7.4
[17] = USA300, pH 8, read-out: MIC against S. aureus USA300, pH 8
[18] = USA300, read-out: MIC against S. aureus USA300, 100 mM NaCl

For “LL‐37: human cathelicidin LL‐37 (LLGDFFRKSKEKIGKEFKRIVQRIKDFLRNLVPRTES; Antibacterial peptide LL-37; UniProt P49913 134-170, looked up)”, the “Membrane permeabilization (propidium iodide fluorescence)” value (“Membrane permeabilization” below) [1] was “steady increase in fluorescence with time”.
With `CC(=O)NC[C@H]1CN(c2ccc(N3CCOCC3)c(F)c2)C(=O)O1` [Linezolid, linezolid, reference compound] the Membrane depolarization [2] was “neither nafcillin nor linezolid was able to”, the “Effect on 24 h preformed biofilms in combination” value ([3]; in the presence of 2 μM YZ105, XTT) was “became more effective” and the MIC [4, 14] was 4 µM (≈ 1.35 µg/mL). The MIC [4, 15] was 4 µM (≈ 1.35 µg/mL), the MIC [4, 16] was 4 µM (≈ 1.35 µg/mL) and the MIC [4, 17] was 4 to 8 µM (≈ 1.35 to 2.7 µg/mL). For the same molecule, the MIC [4, 18] was 4 µM (≈ 1.35 µg/mL), the “Membrane permeabilization” value [1] was “neither nafcillin nor linezolid permeabilized the membranes” and the “Reduction of MRSA counts (CFU) in killing kinetics” value [5] was 1 log.
For teixobactin, the Activity spectrum [6] is given as “Mainly G+” and the MIC [7] is given as 5 to 250 ng/mL.
For FLSKILSTLRILF-NH2 [YZ107], the “Antibacterial minimal inhibitory concentration, Pseudomonas aeruginosa E411‐17” value [8] was 8 to 16 µM, the “Antibacterial minimal inhibitory concentration, Staphylococcus aureus USA300 LAC” value ([4]; broth microdilution, TSB, 37 °C, 18–20 h, read at 630 nm) was 2 µM and the “Antibacterial minimal inhibitory concentration, Staphylococcus epidermidis 1457” value [9] was 2 µM. For the same molecule, the “Antibacterial minimal inhibitory concentration, Escherichia coli E423‐17” value [10] was 8 µM, the “Antibacterial minimal inhibitory concentration, Acinetobacter baumannii B28‐16” value [11] was 4 to 8 µM and the “Antibacterial minimal inhibitory concentration, Klebsiella pneumoniae E406‐17” value [12] was greater than 16 µM.
For `CCOc1ccc2ccccc2c1C(=O)N[C@@H]1C(=O)N2[C@@H]1SC(C)(C)[C@@H]2C(=O)O` [Nafcillin, nafcillin, reference compound], the Membrane depolarization [2] was “neither nafcillin nor linezolid was able to”, the “Effect on 24 h preformed biofilms” value ([3]; 24 h treatment in TSB, live cells by XTT at 450 nm, relative to untreated (100%)) was “did not display a clear effect” and the MIC [4, 14] was 0.5 µM (≈ 0.207 µg/mL). The MIC [4, 15] was 1 µM (≈ 0.414 µg/mL), the MIC [4, 16] was 0.5 to 1 µM (≈ 0.207 to 0.414 µg/mL) and the MIC [4, 17] was 1 µM (≈ 0.414 µg/mL). For the same molecule, the MIC [4, 18] was 1 to 2 µM (≈ 0.414 to 0.829 µg/mL), the “Increase of MIC values by serum” value ([4]; TSB with human serum compared with normal TSB) was 4–8 fold and the “Membrane permeabilization” value [1] was “neither nafcillin nor linezolid permeabilized the membranes”. For the same molecule, the “Reduction of MRSA counts (CFU) in killing kinetics” value [5] was “barely reduced bacterial burden” and the MIC [13] was 1020 µM (≈ 424 µg/mL).
